Assay results published in ChEMBL document CHEMBL5653631, “A Potent and Selective ULK1 Inhibitor Suppresses Autophagy and Sensitizes Cancer Cells to Nutrient Stress” (iScience, 2018).

Tests used:
[1] = biological target: MAP/microtubule affinity-regulating kinase 3 (Homo sapiens) (UniProt P27448); assay: Inhibition of human recombinant MARK3 at 500 nM related to control ULK1
[2] = biological target: T1, Serine/threonine-protein kinase 17A (Homo sapiens) (UniProt Q9UEE5); assay: Inhibition of human recombinant DRAK1 at 500 nM related to control ULK1
T1 sequence (whole entry): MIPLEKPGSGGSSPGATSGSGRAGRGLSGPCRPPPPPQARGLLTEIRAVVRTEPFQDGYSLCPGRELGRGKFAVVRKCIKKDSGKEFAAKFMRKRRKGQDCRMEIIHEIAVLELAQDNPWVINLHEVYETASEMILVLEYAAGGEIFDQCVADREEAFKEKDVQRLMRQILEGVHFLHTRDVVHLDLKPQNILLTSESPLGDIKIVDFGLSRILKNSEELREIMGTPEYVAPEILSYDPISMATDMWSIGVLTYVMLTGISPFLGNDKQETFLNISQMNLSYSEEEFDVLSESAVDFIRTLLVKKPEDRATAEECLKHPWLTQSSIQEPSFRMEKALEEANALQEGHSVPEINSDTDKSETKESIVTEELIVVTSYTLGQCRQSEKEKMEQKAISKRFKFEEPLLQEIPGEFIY

[3] = biological target: Angiopoietin-1 receptor (Homo sapiens) (UniProt Q02763); assay: Inhibition of human recombinant Tie2 at 500 nM in presence of ATP by radiometric assay relative to control
Chain of Angiopoietin-1 receptor (Homo sapiens) (Q02763 whole entry): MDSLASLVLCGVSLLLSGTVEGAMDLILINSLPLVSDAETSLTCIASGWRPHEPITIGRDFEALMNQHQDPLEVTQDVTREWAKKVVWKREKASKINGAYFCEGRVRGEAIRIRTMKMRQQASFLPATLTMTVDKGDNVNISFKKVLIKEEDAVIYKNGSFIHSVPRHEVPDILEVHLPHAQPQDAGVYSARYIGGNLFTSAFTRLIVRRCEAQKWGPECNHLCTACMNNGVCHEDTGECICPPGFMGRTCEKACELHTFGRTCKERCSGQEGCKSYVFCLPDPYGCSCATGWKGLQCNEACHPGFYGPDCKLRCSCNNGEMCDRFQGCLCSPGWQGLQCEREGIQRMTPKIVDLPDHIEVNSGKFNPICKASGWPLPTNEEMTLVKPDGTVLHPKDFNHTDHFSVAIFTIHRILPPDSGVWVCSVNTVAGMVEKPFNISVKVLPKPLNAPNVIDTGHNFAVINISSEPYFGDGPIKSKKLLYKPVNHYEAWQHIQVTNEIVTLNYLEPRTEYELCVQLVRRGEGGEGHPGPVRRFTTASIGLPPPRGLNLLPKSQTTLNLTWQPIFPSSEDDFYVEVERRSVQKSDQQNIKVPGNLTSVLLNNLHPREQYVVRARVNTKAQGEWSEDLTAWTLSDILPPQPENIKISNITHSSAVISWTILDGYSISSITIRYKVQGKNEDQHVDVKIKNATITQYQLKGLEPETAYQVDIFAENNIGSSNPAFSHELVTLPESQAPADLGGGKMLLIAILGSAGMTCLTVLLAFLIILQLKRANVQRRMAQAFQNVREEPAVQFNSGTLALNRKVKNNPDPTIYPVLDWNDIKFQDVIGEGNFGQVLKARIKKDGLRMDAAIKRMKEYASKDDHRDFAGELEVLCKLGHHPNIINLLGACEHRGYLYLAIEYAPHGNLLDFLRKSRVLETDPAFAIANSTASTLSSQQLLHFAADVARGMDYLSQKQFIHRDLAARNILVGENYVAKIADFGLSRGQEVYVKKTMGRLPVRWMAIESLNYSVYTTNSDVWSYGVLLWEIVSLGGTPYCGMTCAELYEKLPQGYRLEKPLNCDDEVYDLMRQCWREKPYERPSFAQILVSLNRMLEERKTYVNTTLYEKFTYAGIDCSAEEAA

[4] = biological target: Proto-oncogene tyrosine-protein kinase ROS (Homo sapiens) (UniProt P08922); assay: Inhibition of human recombinant ROS at 500 nM in presence of ATP by radiometric assay relative to control
Chain of Proto-oncogene tyrosine-protein kinase ROS (Homo sapiens) (P08922 whole entry): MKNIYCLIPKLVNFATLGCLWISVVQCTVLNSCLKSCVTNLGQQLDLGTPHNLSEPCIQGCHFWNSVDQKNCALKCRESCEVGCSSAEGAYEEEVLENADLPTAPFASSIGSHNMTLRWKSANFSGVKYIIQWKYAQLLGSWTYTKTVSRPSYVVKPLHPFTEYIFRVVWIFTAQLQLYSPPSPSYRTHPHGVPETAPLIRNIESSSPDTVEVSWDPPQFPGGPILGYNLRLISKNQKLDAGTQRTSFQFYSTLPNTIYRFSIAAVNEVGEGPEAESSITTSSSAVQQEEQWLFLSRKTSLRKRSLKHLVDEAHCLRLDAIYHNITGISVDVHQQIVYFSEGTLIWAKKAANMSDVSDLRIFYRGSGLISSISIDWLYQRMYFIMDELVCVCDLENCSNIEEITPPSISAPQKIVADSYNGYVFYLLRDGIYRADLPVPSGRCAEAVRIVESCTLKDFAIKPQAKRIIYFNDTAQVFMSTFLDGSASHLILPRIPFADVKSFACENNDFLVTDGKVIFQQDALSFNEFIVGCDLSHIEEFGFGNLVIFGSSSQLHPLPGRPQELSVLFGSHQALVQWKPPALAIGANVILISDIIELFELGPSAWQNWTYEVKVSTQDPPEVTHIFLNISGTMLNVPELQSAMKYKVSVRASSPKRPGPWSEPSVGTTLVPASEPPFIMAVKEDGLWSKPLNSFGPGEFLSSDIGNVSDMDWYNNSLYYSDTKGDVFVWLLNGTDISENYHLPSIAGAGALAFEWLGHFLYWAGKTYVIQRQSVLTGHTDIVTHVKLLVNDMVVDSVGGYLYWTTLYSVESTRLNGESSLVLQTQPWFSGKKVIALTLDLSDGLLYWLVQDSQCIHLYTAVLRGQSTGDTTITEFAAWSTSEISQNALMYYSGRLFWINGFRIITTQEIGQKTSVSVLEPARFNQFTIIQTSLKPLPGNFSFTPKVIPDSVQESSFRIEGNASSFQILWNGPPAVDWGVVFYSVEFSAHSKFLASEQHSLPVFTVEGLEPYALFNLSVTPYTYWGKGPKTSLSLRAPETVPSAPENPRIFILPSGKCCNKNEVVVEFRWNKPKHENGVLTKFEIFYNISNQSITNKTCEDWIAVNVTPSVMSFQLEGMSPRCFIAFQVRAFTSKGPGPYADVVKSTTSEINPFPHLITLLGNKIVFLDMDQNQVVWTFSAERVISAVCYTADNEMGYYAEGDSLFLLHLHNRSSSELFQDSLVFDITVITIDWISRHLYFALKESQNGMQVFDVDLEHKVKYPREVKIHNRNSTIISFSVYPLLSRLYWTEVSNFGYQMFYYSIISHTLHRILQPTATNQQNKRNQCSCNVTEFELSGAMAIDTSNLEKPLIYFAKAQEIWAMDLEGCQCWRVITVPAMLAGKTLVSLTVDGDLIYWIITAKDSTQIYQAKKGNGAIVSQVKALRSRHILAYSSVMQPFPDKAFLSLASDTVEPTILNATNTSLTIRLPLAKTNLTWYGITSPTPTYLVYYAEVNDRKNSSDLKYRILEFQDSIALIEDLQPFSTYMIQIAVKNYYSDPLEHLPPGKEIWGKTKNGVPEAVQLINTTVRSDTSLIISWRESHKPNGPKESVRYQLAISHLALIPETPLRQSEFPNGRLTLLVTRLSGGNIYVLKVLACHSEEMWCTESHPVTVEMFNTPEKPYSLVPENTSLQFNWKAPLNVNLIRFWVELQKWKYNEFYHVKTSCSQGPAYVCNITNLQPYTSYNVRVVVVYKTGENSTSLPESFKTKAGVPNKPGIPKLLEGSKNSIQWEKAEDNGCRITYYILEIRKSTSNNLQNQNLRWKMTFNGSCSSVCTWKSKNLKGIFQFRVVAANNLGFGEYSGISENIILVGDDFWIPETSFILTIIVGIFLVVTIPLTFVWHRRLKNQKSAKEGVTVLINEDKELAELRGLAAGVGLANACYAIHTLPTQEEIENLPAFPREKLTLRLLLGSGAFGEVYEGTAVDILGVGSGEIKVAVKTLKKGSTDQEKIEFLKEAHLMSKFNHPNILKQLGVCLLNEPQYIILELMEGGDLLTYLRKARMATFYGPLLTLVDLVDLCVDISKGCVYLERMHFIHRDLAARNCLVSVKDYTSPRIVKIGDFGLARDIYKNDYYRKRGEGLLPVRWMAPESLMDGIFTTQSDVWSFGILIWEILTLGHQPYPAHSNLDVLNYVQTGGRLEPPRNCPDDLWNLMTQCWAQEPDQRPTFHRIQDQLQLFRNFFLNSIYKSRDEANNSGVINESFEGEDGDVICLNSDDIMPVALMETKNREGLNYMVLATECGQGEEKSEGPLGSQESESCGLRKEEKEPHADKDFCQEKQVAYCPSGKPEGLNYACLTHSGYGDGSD

[5] = biological target: Serine/threonine-protein kinase PAK 4 (Homo sapiens) (UniProt O96013); assay: Inhibition of human recombinant PAK4 at 500 nM related to control ULK1
[6] = biological target: Wee1-like protein kinase (Homo sapiens) (UniProt P30291); assay: Inhibition of human recombinant Wee1 at 15 nM related to control ULK1
Chain of Wee1-like protein kinase (Homo sapiens) (P30291 whole entry, looked up): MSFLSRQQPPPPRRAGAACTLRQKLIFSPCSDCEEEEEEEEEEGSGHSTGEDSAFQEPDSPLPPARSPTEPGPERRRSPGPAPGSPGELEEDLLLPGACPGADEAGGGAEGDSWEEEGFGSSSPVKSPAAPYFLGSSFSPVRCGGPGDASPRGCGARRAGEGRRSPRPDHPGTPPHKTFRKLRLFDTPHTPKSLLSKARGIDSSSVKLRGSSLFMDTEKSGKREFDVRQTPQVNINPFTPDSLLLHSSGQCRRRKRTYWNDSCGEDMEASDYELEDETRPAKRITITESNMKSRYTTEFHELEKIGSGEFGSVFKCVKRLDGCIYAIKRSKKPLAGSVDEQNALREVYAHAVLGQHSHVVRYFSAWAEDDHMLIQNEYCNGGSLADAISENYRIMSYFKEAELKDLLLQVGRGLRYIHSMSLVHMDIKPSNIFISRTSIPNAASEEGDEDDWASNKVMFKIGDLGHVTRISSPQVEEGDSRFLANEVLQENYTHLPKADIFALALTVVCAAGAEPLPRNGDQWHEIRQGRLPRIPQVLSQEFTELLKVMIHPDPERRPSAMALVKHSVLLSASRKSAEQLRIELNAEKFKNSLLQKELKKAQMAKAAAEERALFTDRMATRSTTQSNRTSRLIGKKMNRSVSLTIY

[7] = biological target: T2, Inhibitor of nuclear factor kappa-B kinase subunit alpha (Homo sapiens) (UniProt O15111); assay: Inhibition of human recombinant IKKa at 15 nM in presence of ATP by radiometric assay relative to control
T2 sequence (whole entry): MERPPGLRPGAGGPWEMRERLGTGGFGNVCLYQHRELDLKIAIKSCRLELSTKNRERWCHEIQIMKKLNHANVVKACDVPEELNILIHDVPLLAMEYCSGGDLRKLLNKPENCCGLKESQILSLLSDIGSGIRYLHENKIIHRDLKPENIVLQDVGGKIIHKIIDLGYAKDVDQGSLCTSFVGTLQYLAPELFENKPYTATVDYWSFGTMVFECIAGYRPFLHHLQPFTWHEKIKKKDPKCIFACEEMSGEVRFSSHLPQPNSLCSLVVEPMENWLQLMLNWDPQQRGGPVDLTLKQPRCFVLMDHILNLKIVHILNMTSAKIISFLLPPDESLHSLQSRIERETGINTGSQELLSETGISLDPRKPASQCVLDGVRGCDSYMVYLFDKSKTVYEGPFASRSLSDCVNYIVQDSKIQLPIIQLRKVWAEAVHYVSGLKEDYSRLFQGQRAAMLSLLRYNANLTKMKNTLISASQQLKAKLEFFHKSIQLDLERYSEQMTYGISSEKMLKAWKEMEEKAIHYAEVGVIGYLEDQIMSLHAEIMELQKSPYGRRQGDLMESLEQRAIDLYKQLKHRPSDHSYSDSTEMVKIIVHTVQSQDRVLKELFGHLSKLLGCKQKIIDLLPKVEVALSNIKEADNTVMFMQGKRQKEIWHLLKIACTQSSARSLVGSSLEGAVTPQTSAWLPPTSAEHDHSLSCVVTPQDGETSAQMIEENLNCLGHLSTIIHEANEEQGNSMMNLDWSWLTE

[8] = biological target: Serine/threonine-protein kinase PAK 2 (Homo sapiens) (UniProt Q13177); assay: Inhibition of human recombinant PAK2 at 15 nM in presence of ATP by radiometric assay relative to control
Chain of Serine/threonine-protein kinase PAK 2 (Homo sapiens) (Q13177 whole entry, the tested form may be a part): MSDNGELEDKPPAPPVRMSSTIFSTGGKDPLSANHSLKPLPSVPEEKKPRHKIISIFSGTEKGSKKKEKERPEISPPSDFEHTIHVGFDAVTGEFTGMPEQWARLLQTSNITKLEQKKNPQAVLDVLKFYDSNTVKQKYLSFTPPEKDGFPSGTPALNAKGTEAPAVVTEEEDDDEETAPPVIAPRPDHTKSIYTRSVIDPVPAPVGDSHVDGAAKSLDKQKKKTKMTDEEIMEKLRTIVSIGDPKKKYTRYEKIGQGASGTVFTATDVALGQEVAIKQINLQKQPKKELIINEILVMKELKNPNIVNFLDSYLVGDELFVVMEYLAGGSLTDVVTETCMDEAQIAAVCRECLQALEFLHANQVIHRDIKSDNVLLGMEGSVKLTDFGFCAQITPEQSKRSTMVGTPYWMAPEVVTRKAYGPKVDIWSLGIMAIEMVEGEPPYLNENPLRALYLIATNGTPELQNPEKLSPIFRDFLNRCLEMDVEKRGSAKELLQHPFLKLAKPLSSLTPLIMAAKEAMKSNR

[9] = biological target: T3, Discoidin domain-containing receptor 2 (Homo sapiens) (UniProt Q16832); assay: Inhibition of human recombinant DDR2 at 40 nM in presence of ATP by radiometric assay relative to control
T3 sequence (whole entry): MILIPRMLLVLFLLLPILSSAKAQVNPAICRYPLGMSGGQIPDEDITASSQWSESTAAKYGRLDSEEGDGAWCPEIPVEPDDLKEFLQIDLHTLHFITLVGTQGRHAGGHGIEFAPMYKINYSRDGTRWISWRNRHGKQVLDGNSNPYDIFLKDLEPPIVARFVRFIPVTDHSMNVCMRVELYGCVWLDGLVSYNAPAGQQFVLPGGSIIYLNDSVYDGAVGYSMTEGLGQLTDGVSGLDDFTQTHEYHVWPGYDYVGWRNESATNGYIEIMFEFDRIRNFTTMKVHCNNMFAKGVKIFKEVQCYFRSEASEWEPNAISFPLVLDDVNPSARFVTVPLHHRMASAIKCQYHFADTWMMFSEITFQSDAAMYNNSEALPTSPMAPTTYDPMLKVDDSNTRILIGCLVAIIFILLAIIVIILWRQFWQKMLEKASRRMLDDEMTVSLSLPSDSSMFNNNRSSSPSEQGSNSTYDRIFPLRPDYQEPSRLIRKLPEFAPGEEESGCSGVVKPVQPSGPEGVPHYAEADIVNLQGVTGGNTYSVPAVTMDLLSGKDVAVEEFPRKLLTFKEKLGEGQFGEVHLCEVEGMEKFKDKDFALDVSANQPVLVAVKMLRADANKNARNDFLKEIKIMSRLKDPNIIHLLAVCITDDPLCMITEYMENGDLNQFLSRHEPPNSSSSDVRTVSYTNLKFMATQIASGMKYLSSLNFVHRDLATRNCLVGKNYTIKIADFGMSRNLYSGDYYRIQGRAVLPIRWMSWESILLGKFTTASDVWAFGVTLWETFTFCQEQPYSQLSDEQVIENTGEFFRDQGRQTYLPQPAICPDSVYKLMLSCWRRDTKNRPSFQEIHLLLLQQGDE

[10] = biological target: Calcium/calmodulin-dependent protein kinase kinase 2 (Homo sapiens) (UniProt Q96RR4); assay: Inhibition of human recombinant CaMKK2 at 40 nM in presence of ATP by radiometric assay relative to control
[11] = biological target: RAC-gamma serine/threonine-protein kinase (Homo sapiens) (UniProt Q9Y243); assay: Inhibition of human recombinant AKT3 at 40 nM related to control ULK1
Chain of RAC-gamma serine/threonine-protein kinase (Homo sapiens) (Q9Y243 whole entry): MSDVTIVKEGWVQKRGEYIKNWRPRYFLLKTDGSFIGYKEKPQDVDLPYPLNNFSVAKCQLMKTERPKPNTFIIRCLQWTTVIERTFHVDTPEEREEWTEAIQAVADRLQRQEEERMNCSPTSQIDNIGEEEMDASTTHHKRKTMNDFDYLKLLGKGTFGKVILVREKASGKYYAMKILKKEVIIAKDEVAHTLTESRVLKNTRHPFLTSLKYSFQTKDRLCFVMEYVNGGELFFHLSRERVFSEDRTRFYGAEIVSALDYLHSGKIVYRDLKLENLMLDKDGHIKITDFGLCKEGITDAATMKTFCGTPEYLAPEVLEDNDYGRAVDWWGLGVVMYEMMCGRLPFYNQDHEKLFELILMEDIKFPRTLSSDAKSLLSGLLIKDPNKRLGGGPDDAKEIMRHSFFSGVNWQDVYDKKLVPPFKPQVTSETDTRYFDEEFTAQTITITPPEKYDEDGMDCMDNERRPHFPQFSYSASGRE
How it was run: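 Radiometric activity assays in a panel of 327 human recombinant kinases, each run in duplicate at one inhibitor concentration. Activity remaining is expressed as percent of vehicle control, and percent inhibition is calculated as 100% minus percent activity remaining.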

Structure (SMILES): CNC(=O)c1ccccc1Oc1nc(Nc2cc(OC)c(OC)c(OC)c2)ncc1Br
- fold change (FC) [1]: 0.61
- fold change (FC) [2]: 0
- inhibition [3]: 23%
- inhibition [4]: 0%
- fold change (FC) [5]: 0.55

Structure (SMILES): CC(C)[C@H](NC(=O)c1cc(-c2cnn3cc(-c4ccc(OCCN5CCCCC5)cc4)cnc23)cs1)C(F)(F)F
- fold change (FC) [6]: 0.17
- inhibition [7]: 1%
- inhibition [8]: 0%

Structure (SMILES): O=C(N[C@@H](C1CC1)C(F)(F)F)c1cc(-c2cnn3cc(-c4ccc(F)cc4)cnc23)cs1
- inhibition [9]: 0%
- inhibition [10]: 0%
- fold change (FC) [11]: 0.03
